How the values were obtained:
Format in all cases: functional, cell-based
HepG2 = test: Cytotoxicity against human HepG2 cells by MTT assay
In short: (§1)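 Tumour cells cultured in RPMI-1640 with 10% (v/v) fetal calf serum plus penicillin and streptomycin, at 37 °C, humidified 5% CO2. Compounds from DMSO stocks; final DMSO in medium 2% (v/v) or lower. Assay in 96-well microtitre cultures with MTT staining. IC50 taken as concentration causing 50% growth inhibition relative to untreated cells.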

HeLa = test: Cytotoxicity against human HeLa cells by MTT assay; in short: as §1
Bel-7402 = test: Cytotoxicity against human Bel7402 cells by MTT assay; in short: as §1
BGC-823 = test: Cytotoxicity against human BGC823 cells by MTT assay; in short: as §1
MCF7 = test: Cytotoxicity against human MCF7 cells by MTT assay; in short: as §1

Row | Structure (SMILES) | IC50 (HepG2; read-out: IC50) [µM] | IC50 (HepG2; read-out: pIC50 (converted)) [µM] | IC50 (HeLa) [µM] | IC50 (Bel-7402) [µM] | IC50 (BGC-823) [µM] | IC50 (MCF7) [µM]
1 | CCCCOc1ccc2c3ccnc(C)c3n(CC(C)C)c2c1 | 12.1 | 12 | 20.8 | 42.5 | 12.1 | 7.2
2 | CCOC(=O)c1cc2c3ccccc3n(Cc3ccc(F)cc3)c2cn1 | > 200 |  | > 200 | > 200 | > 200 | > 200
3 | O=C(NCCO)c1cc2c3ccccc3n(Cc3ccc(F)cc3)c2cn1 | > 200 |  | > 200 | > 200 | > 200 | > 200
4 | COc1ccc2c(c1)[nH]c1c(C)[n+](Cc3ccccc3)ccc12 | 54.6 | 55 | 77.6 | 64.2 | 67.4 | 76.2
5 | CCCCn1c2ccccc2c2cc(CO)nc(C)c21 | 128 | 129 | 100 | 122 | 127 | 107
6 | CCCCn1c2ccccc2c2cc(C=O)nc(C)c21 | 143 | 145 | 169 | 123 | > 200 | 154
7 | CCCCn1c2ccccc2c2cc(C(=O)NCCO)nc(-c3cc(OC)c(OC)c(OC)c3)c21 |  |  | > 200 | > 200 |  | 105
8 | Cc1nccc2c3ccc(OCc4ccccc4)cc3n(CC(C)C)c12 | 22.2 | 22.4 | 50.5 | 26.8 | 36 | 54.1
9 | Cc1nccc2c3ccc(OC(C)C)cc3n(CCCc3ccccc3)c12 | 14.6 | 14.5 | 48.6 | 36.2 | 16.3 | 45.3
10 | CCCC[n+]1ccc2c(c1)[nH]c1ccccc12 | 94 | 93.3 | 130 | 302 | 326 | 338
11 | c1ccc(C[n+]2ccc3c(c2)[nH]c2ccccc23)cc1 | 77.3 | 77.6 | 85.4 | 65.1 | 91.8 | 91.3
12 | CCOc1ccc2c3ccnc(C)c3n(CC)c2c1 | 68.9 | 69.2 | 30.7 | 27.4 | 57.1 | 14.4
13 | CCn1c2cc(OCc3c(F)c(F)c(F)c(F)c3F)ccc2c2ccnc(C)c21 | 236 | 234 | 258 | 241 | 238 | 103
14 | CCCCn1c2cc(OCC)ccc2c2ccnc(C)c21 | 43.3 | 43.7 | 32.1 | 36.1 | 37.2 | 12
15 | CCCCn1c2cc(OC(C)C)ccc2c2ccnc(C)c21 | 30.2 | 30.2 | 21.2 | 26.8 | 19.1 | 19.5
16 | CCCCCCCCCCOc1ccc2c3ccnc(C)c3n(CCCC)c2c1 | 127 | 126 | 106 | 18.8 | 28.4 | 62.7
17 | Cc1c2[nH]c3ccccc3c2cc[n+]1CCCc1ccccc1 | 33 | 33.1 | 49.8 | 20.5 | 3.5 | 23.8
18 | c1ccc(CCC[n+]2ccc3c(c2)[nH]c2ccccc23)cc1 | 44.6 | 44.7 | 44.3 | 24.6 | 7.1 | 5.7
19 | CCn1c2cc(O)ccc2c2ccnc(C)c21 | 134 | 135 | 70.3 | 165 | 160 | 106
20 | Cc1c2[nH]c3ccccc3c2cc[n+]1Cc1ccccc1 | 69.5 | 69.2 | 69.2 | 74 | 77.4 | 89.2
21 | O=C(NCCO)c1cc2c3ccccc3n(CCCc3ccccc3)c2cn1 | > 200 |  | > 200 | > 200 | > 200 | > 200
22 | OCc1cc2c3ccccc3n(Cc3ccc(F)cc3)c2cn1 | > 200 |  | > 200 | > 200 | > 200 | > 200
23 | CCCCn1c2ccccc2c2cc(C(=O)NCCN)ncc21 | 82.9 | 83.2 | 26.9 | 115 | 53.2 | 18.5
24 | CCn1c2cc(OCc3c(F)c(F)c(F)c(F)c3F)ccc2c2cc[n+](Cc3ccccc3)c(C)c21 | 1.6 | 1.58 | 0.93 | 4 | 4.6 | 5.7

Row | Structure (SMILES) | IC50 (HepG2; read-out: IC50) [µM] | IC50 (HepG2; read-out: pIC50 (converted)) [µM] | IC50 (HeLa) [µM] | IC50 (Bel-7402) [µM] | IC50 (BGC-823) [µM] | IC50 (MCF7) [µM]
25 | CCCCOc1ccc2c3cc[n+](Cc4ccccc4)c(C)c3n(CC(C)C)c2c1 | 1.8 | 1.82 | 2.6 | 5.3 | 6.8 | 5.3
26 | Cc1c2c(cc[n+]1Cc1ccccc1)c1ccc(OCc3ccccc3)cc1n2CC(C)C | 1.9 | 1.91 | 12.4 | 5 | 5.2 | 3.9
27 | Cc1nccc2c3ccc(OCc4ccccc4)cc3n(CCCc3ccccc3)c12 | 15.7 | 15.8 | 72.6 | 29.4 | 19.5 | 63.3
28 | Cc1nccc2c3ccc(OCc4c(F)c(F)c(F)c(F)c4F)cc3n(CCCc3ccccc3)c12 | 147 | 148 | 73.5 | 18.6 | 7.88 | 38.7
29 | Cc1nccc2c3ccc(O)cc3n(CCCc3ccccc3)c12 | 28.3 | 28.2 | 45.3 | 35.1 | 29.9 | 34.5
30 | CCCCn1c2cc(O)ccc2c2ccnc(C)c21 | 81.5 | 81.3 | 89.8 | 69.5 | 90.2 | 46.9
31 | CCOC(=O)c1cc2c([nH]c3ccccc32)c(-c2cc(OC)c(OC)c(OC)c2)n1 | 167 | 166 | > 200 | > 200 | > 200 | 123
32 | CCCCn1c2ccccc2c2cc(C(=O)NCCCCCCN)ncc21 | 95.8 | 95.5 | 53 | 58.5 | 110 | 42.8
33 | CCCCn1c2ccccc2c2cc(C(=O)NCCO)nc(C)c21 | 140 | 141 | 80.4 | 90.6 | 45 | 97.3
34 | CCCCn1c2ccccc2c2cc(C(=O)NCCN)nc(C)c21 | 21.9 | 21.9 | 13.3 | 56 | 17.3 | 7.5
35 | O=C(NCCO)c1cc2c3ccccc3n(Cc3ccccc3)c2cn1 | > 200 |  | > 200 | > 200 | > 200 | > 200
36 | NCCCCCCNC(=O)c1cc2c3ccccc3n(Cc3ccccc3)c2cn1 | 58.7 | 58.9 | 24.2 | 56.8 | 34.8 | 54.1
37 | CCCCn1c2ccccc2c2cc(C(=O)OCC)nc(-c3cc(OC)c(OC)c(OC)c3)c21 | > 200 |  | > 200 | > 200 |  | > 200
38 | CCCCn1c2ccccc2c2cc(C(=O)O)nc(-c3cc(OC)c(OC)c(OC)c3)c21 | 208 | 209 | 166 | 187 | 36.2 | 115
39 | CCCCOc1ccc2c3ccnc(C)c3n(CCCC)c2c1 | 15.5 | 15.5 | 17.4 | 69.9 | 15.8 | 17.3
40 | O=Cc1cc2c3ccccc3n(Cc3ccc(F)cc3)c2cn1 | > 200 |  | > 200 | > 200 | > 200 | > 200
41 | CCCCCCCCOc1ccc2c3cc[n+](Cc4ccccc4)c(C)c3n(CCCc3ccccc3)c2c1 | 3.9 | 3.89 | 2.2 | 2 | 3.9 | 5.3
42 | CCOc1ccc2c3cc[n+](Cc4ccccc4)c(C)c3n(CC)c2c1 | 14.3 | 14.5 | 2.2 | 12.6 | 9.2 | 8.1
43 | CCCCCCCCOc1ccc2c3ccnc(C)c3n(CCCc3ccccc3)c2c1 | 105 | 105 | 69.6 | 21.8 | 17.4 | 45.9
44 | NCCNC(=O)c1cc2c3ccccc3n(Cc3ccccc3)c2cn1 | 104 | 105 | 42.8 | 51.7 | 11.9 | 51.6
45 | CCOC(=O)c1cc2c([nH]c3ccccc32)c(C)[n+]1Cc1ccccc1 | 53 | 52.5 | 101 | 56.2 | 55.3 | 44.9
46 | Cc1nccc2c3ccc(O)cc3n(CC(C)C)c12 | 116 | 115 | 68.3 | 114 | 140 | 96.9
47 | Cc1nc(C(=O)NCCN)cc2c3ccccc3n(Cc3ccccc3)c12 | 34.8 | 34.7 | 11 | 53.6 | 20.3 | 4.7

— ChEMBL document CHEMBL1165904, “Design, synthesis and 3D-QSAR of beta-carboline derivatives as potent antitumor agents” (Eur J Med Chem, 2010)
